In ChEMBL document CHEMBL3271958, “Azaparacyclophanes. A novel class of conformationally rigid analogs of phenylethylamine and phenylpropylamine” (J Med Chem, 1976):
Calls of active or inactive are those of the source. No cut-off for these calls is given here.

Assays:
[1] = test system: Felis catus; experiment: Anticholinergic activity in cat assessed as effect on acetylcholine-induced normal heart rate and blood pressure changes at 1 to 10 mg/kg, iv; type: ADME, organism-based; set-up: dose 1-10 mg/kg, route intravenous; conditions: in vivo
Summary of the method: (§1)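 Pentobarbital-anaesthetised cat monitored for blood pressure and heart rate. Hydrochloride salt given as cumulative iv doses of 1, 3 and 10 mg/kg, each tested against a standard acetylcholine challenge of 1 μg/kg, noting any change in the normal heart-rate and pressure responses.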

[2] = test system: Rattus norvegicus; experiment: Central dopaminergic activity in rat assessed as dopaminergic stimulant activity at 30 mg/kg, ip; type: ADME, organism-based; set-up: dose 30 mg/kg, route intraperitoneal; conditions: in vivo
Summary of the method: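 Rats carrying 6-hydroxydopamine lesions of the nigrostriatal pathway (Ungerstedt), dosed 30 mg/kg ip. Rotation was scored: ipsilateral turning indicates release of endogenous dopamine, contralateral turning indicates direct dopamine-receptor stimulation.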

[3] = test system: Felis catus; experiment: Sympathomimetic activity in iv dosed cat assessed as increase of heart rate and blood pressure; type: ADME, organism-based; conditions: in vivo; summary of the method: as §1
[4] = test system: Mus musculus; experiment: Sympathomimetic activity in mouse assessed as signs of exophthalmia and piloerection at 10 to 300 mg/kg, ip; type: ADME, organism-based; set-up: dose 10-300 mg/kg, route intraperitoneal; conditions: in vivo
[5] = test system: Mus musculus; experiment: Induction of mydriasis in mouse assessed as papillary diameter at 30 mg/kg, ip by binocular microscopic analysis; type: functional, organism-based; set-up: dose 30 mg/kg
Summary of the method: (§2)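 Mouse pupil diameter was read through a binocular microscope fitted with an ocular micrometer (Pulewka method), after dosing within the mouse behaviour screen.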

[6] = test system: Mus musculus; experiment: Induction of mydriasis in mouse assessed as papillary diameter at 25 mg/kg, sc by binocular microscopic analysis; type: functional, organism-based; set-up: dose 25 mg/kg; summary of the method: as §2
[7] = test system: Mus musculus; experiment: Sympathomimetic activity in mouse assessed as signs of exophthalmia at 100 mg/kg, ip; type: ADME, organism-based; set-up: dose 100 mg/kg, route intraperitoneal; conditions: in vivo
Summary of the method: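 Irwin-type mouse behavioural screen with intraperitoneal doses of 10, 30, 100 and 300 mg/kg, compound given as the hydrochloride salt. Animals were scored by observation for overt signs, including exophthalmia as an indicator of sympathomimetic activity and mydriasis. Pupil diameter was measured under a binocular microscope with an ocular micrometer.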

[8] = test system: Mus musculus; experiment: Induction of mydriasis in mouse assessed as […] at 100 mg/kg, ip by binocular microscopic analysis; type: functional, organism-based; set-up: dose 100 mg/kg; summary of the method: as §2
[9] = test system: Mus musculus; experiment: Toxicity in mouse at 100 mg/kg, ip; type: organism-based; set-up: dose 100 mg/kg, route intraperitoneal; conditions: in vivo
[10] = test system: Mus musculus; experiment: Toxicity in mouse at 30 mg/kg, ip; type: organism-based; set-up: dose 30 mg/kg, route intraperitoneal; conditions: in vivo

SMILES | Activity [1] | Activity [2] | Activity [3] | Activity [4] | Activity [5] | Activity [6] | Activity [7] | Activity [8] | Activity [9] | Activity [10]
Cl.c1cc2ccc1CCCCCNCCC2 | Non-toxic | Non-toxic | Non-toxic | Non-toxic | Active | Active |  |  |  | 
CCCCc1ccc(CCCNC)cc1.Cl |  | Non-toxic |  |  |  |  | Toxic | Active |  | 
CCCCCc1ccc(CCNC)cc1.O=C(O)/C=C\C(=O)O |  | Non-toxic |  |  |  |  |  | inactive | Toxic | 
O=C(O)/C=C\C(=O)O.c1cc2ccc1CCCCCCNCC2 |  | Non-toxic |  |  | inactive |  |  |  |  | Toxic
